# Compound activity as filed in PubChem.
# In the library only some 9.6% were active in any assay of this set; here they are far more common.
# Ba/F3 V617F tox = reduce viability of Ba/F3 cells dependent on JAK2V617F; Ba/F3 EpoR-JAK2V617F viability, ATP luminescence; inhibition, % at 5.6 µM; 220,000 compounds, 1.1% hits; AID 1446;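 active = inhibition above the campaign mean plus 3 SD over all tested compounds, cut at about 24% in these data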;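 note: cytokine-independent growth of Ba/F3 cells driven by EpoR plus mutant JAK2; 0% = DMSO-treated cells and 100% = JAK inhibitor I control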
# MT stabilize HCS = microtubule stabilizers in HeLa cells; HeLa tubulin immunostaining HCS, 24 h; share of cells brighter than vehicle mean+2SD; % tubulin-high responders, % at 10 µM; 200,000 compounds, 0.83% hits;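 active = plate Z-score above 3 for both tubulin-high and condensed-nucleus cell shares, with cell loss under 80%, at 10 µM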;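 note: anti alpha tubulin signal scored within the nucleus-defined area of each cell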
# bCat nuc transl = modulators of beta-catenin nuclear translocation; HeLa beta-catenin nuclear translocation, immunofluorescence imaging; nuclear translocation activity, % at 5 µM; 190,000 compounds, 0.3% hits; AID 1665;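 active = nuclear translocation activity above 50% at 5 µM, with a well cell count of 50 or more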;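 note: per-cell ratio of nuclear to cytoplasmic median beta-catenin stain intensity; plate controls were DMSO negative control for no effect and GSK-3 inhibitor IX positive control for full effect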
#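 Test system: human HeLa cell line; Doses: 5 µM primary, 0.02–20 µM confirmation; Incubation: 24 h compound exposure, 37°C; Detection: beta-catenin immunofluorescence imaging with DAPI; Read-out: beta-catenin nuclear/cytoplasmic ratio, % activation.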
# APP transl inh = APP translation inhibition; SH-SY5Y APP 5'UTR-luciferase reporter, luminescence; AID 1285; inhibition, % at 2 µM; 190,000 compounds, 0.82% hits;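 active = inhibition above a set limit, derived from the sample mean plus 3 SD, cut at about 45% in these data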
# BaF3 tox = parental Ba/F3 viability inhibition as JAK2V617F counter-screen. 220,000 compounds, 1.1% hits. CellTiter-Glo ATP luminescence. inhibition, % at 5.6 µM;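 active = inhibition above a per-campaign cutoff, the mean inhibition of all tested compounds plus 3 SD, cut at about 27% in these data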;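 note: 0% = DMSO wells and 100% = JAK Inhibitor I control wells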
# Lmaj promast = inhibitors of Leishmania major promastigote growth; inhibition, % at 10 µM; 200,000 compounds, 9% hits; Leishmania major promastigotes, resazurin fluorescence viability; AID 1063; in the data active = inhibition above about 50%;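 note: promastigotes grown with compound for 44 hours at 28 °C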
# * hit, by the source's call; · = no result shown.
SMILES,Ba/F3 V617F tox,MT stabilize HCS,bCat nuc transl,APP transl inh,BaF3 tox,Lmaj promast
Cc1cc(C)c(C)c(S(=O)(=O)NC2CCN(Cc3ccccc3)CC2)c1C,-0.4,5.0,-2.0,5.5,0.5,59.5*
O=S(=O)(Nc1nc2ccccc2[nH]1)c1ccccc1,-0.8,4.9,-0.9,-11.0,7.8,15.3
COc1ccccc1CN1C[C@@H]2C[C@@H](c3[nH]c4c(C)cccc4c3C)N3CCC[C@@]23C1=O,-2.9,2.6,-3.9,-1.4,4.6,53.1*
O=C(N/N=C/c1ccc([N+](=O)[O-])o1)c1cc(-c2ccncc2)nc2ccccc12,-1.1,20.4,-0.2,-0.1,3.6,99.3*
COc1ccc(-c2cc(C(=O)N3CCN(C(c4ccccc4)c4ccccc4)CC3)no2)cc1,-1.7,1.5,-2.9,·,3.3,3.2
CCOC(=O)C1(Cc2cccc(Cl)c2)CCCN(CCO)C1 (centres undefined),1.5,1.7,1.1,-9.8,9.9,-5.5
CCOC(=O)C1=C(C)NC(C)=C(C(=O)OCC)C1c1ccc(OC)cc1,-1.1,3.6,1.3,0.7,6.5,65.5*
Cc1ccc(CNC(=O)c2nn(C)c(C)c2[N+](=O)[O-])cc1,2.4,4.3,·,-4.5,5.6,0.1
O=C1CC(Cc2ccccc2)C(=O)N1CCc1ccc2c(c1)OCO2 (centres undefined),-0.5,1.6,·,-7.6,5.9,100.2*
O=C(c1ccccc1)c1cccc(NC(=O)c2ccc(Br)o2)c1,2.7,2.0,3.9,-12.2,4.9,97.1*
CC1SC2(NC1=O)C1CC3CC(C1)CC2C3 (centres undefined),-0.5,2.5,-2.6,-3.4,6.8,-0.2
COc1cc(NC(=O)COC(=O)CNS(=O)(=O)c2ccc(F)c(F)c2F)cc(OC)c1,-1.6,3.3,-0.1,19.2,0.1,-2.7
O=C(Cn1ncc2c1-c1ccccc1OC2)Nc1nc2ccccc2s1,-2.6,2.0,-2.3,2.6,2.7,-0.2
CN(C)S(=O)(=O)c1ccc(C(=O)N2CCN(S(=O)(=O)c3cccs3)CC2)cc1,2.2,1.8,-1.9,4.7,6.7,74.8*
COCCN(C(=O)CCCC(=O)Nc1ccccn1)C(C(=O)NC1CCCCC1)c1ccc(C)cc1 (centres undefined),-1.8,4.2,-0.3,-8.8,2.5,5.0
Cc1ccc(-c2nc(NCc3ccco3)c3ccccc3n2)cc1,-3.3,2.2,·,-6.7,6.5,100.0*
CCn1c(SCC(N)=O)nnc1-c1ccc(S(=O)(=O)N2CCN(C)CC2)cc1,2.4,4.4,1.3,0.1,5.5,-4.7
Cc1cc(C)c(NC(=S)N(Cc2cccnc2)Cc2ccco2)c(C)c1,-1.8,2.4,-2.6,-7.3,2.0,87.5*
CCCCCCCC(=O)N/N=C/c1ccc([N+](=O)[O-])o1,3.3,3.4,2.5,-21.1,11.7,91.2*
COc1cccc(N2CCN(Cc3nc4ccccc4c(=O)[nH]3)CC2)c1,-3.8,1.3,0.1,8.1,1.0,0.1
Cc1cc(OCCn2ccnc2)ccc1C(C)C,-3.4,2.3,-1.7,6.7,1.2,97.2*
CCOc1ccc(N(CC(=O)Nc2c(C)n(C)n(-c3ccccc3)c2=O)S(=O)(=O)c2ccccc2)cc1,-5.5,1.8,-0.4,-7.9,1.0,-5.9
CN1c2ccccc2N(C)C1c1ccc2c(c1)OCO2,70.7*,2.1,0.3,-23.8,60.6*,-4.3
CCOC(=O)C1CCN(Cc2ccc(N(C)C)cc2)CC1,-0.1,3.1,·,-2.0,3.7,44.2
CCOC(=O)c1oc2ccc(CNC3CCCCC3)c(Cl)c2c1C,-0.5,2.5,-2.3,5.7,1.8,95.8*
SMILES,Ba/F3 V617F tox,MT stabilize HCS,bCat nuc transl,APP transl inh,BaF3 tox,Lmaj promast
Cc1ccc(CN2C(=O)c3ccccc3NC2c2ccccn2)cc1 (centres undefined),6.5,2.1,2.2,-1.2,11.7,62.6*
CCC(c1nnnn1Cc1ccc2c(c1)OCO2)N1CCN(c2ccc(OC)cc2)CC1 (centres undefined),-1.3,2.2,-6.3,-8.1,-1.6,70.7*
Oc1ccc(Cl)cc1-c1cc(-c2cccc(Br)c2)n[nH]1,0.9,1.5,1.0,-8.6,4.4,99.2*
Cc1cc(-c2n[nH]c(=S)n2/N=C/c2cccc(O)c2)n[nH]1,-1.6,·,-1.7,·,-0.1,·
C=CCn1cc(/C=N\NC(=O)c2cc3c(ccc4ccccc43)o2)c2ccccc21,1.0,7.2,·,-30.3,0.8,100.1*
NC(=S)N/N=C/c1ccc(-c2cc(Cl)cc(Cl)c2)o1,-1.3,1.0,6.3,-2.6,5.4,97.4*
Cn1c(=O)c(C(=O)COc2ccc(F)cc2Cl)c(N)n(Cc2ccccc2)c1=O,-2.1,3.2,-1.5,-17.4,4.0,56.0*
Cc1sc(NC(=O)c2ccccc2)c(C(c2ccccn2)N2CCN(CCO)CC2)c1C (centres undefined),-0.3,2.7,0.9,11.4,6.1,3.1
COc1ccc(NC(=S)N2CCC(N(C)CC3CCCO3)CC2)cc1Cl (centres undefined),0.2,2.0,1.0,5.4,3.4,95.3*
C=CCn1c(CNC(=O)c2ccccc2F)nnc1SCC(=O)NC(C)c1ccccc1 (centres undefined),0.0,6.6,-1.5,-9.8,0.4,0.1
Cc1ccc2nc(SC(C)C(=O)Nc3cccc([N+](=O)[O-])c3)[nH]c2c1 (centres undefined),-0.4,0.9,-0.7,5.3,7.5,56.2*
CC(C)=C1C2CC2C2C(C(=O)O)C12 (centres undefined),0.5,1.6,-0.7,-31.2,3.0,-2.5
COc1ccc(OC)c2[nH]c(=O)c(CCNC(=O)Cc3cccs3)cc12,3.4,2.2,-0.1,27.7,5.2,-4.4
CCn1cc(C2=NC(CC(C)C)CO2)c2ccccc21 (centres undefined),-2.4,·,0.3,·,0.2,·
O=C(O)c1cc([N+](=O)[O-])ccc1N1CCCCC1,2.5,2.4,1.7,9.8,8.9,-1.1
Cc1ccc(C(=O)Nc2ccc3c(c2)CCC3)o1,6.4,2.0,0.5,-119.5,8.9,-0.9
COc1ccccc1N=c1scc(-c2ccc3c(c2)NC(=O)CO3)n1CC1CCCO1 (centres undefined),-0.9,3.1,-5.8,-1.8,6.1,5.6
CSCCC(NC(=O)c1cccc(S(=O)(=O)N2CCOCC2)c1)C(=O)Nc1ccc(F)cc1 (centres undefined),3.3,3.1,-1.5,-1.0,4.6,72.5*
Cc1ccccc1OCCNc1cc(N2CC(C)NC(C)C2)ccc1[N+](=O)[O-] (centres undefined),5.8,13.6,1.0,-12.4,7.9,100.5*
CCCCOc1ccc(CN2CCC(O)CC2)cc1,-1.2,5.5,1.0,-6.4,5.1,90.7*
NC(=O)c1nn(CC(=O)Nc2ccc3c(c2)OCO3)cc1[N+](=O)[O-],2.9,3.2,-3.8,4.3,8.9,-3.6
Cc1ccc(-c2csc(NC(=S)NC(=O)c3ccco3)n2)cc1,-2.0,4.4,1.1,-4.0,4.2,-8.4
